Assays:
[1] = test system: Candida albicans; assay: Antifungal activity against Candida albicans; type: functional
Procedure, shortened: (§1)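 Broth microdilution in flat-bottom plates in RPMI 1640 with 2% glucose; inoculum 0.5 × 105 to 2.5 × 10^5 CFU/ml. MICs were read spectrophotometrically at 24 h. AMB endpoint: ≥90% growth reduction vs drug-free control well. Azole and CPF endpoint: 50% reduction in optical density. MFC was taken as the lowest concentration giving 99% killing.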

[2] = test system: Nakaseomyces glabratus; assay: Antifungal activity against Candida glabrata; type: functional; procedure, shortened: as §1
[3] = test system: Candida parapsilosis; assay: Antifungal activity against Candida parapsilosis; type: functional; conditions: Lodderomyces parapsilosis; procedure, shortened: as §1
[4] = test system: Pichia kudriavzevii; assay: Antifungal activity against Candida krusei; type: functional
Procedure, shortened: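 EUCAST broth microdilution for yeasts in flat-bottom plates, RPMI 1640 with 2% glucose, inoculum 0.5 × 105 to 2.5 × 10^5 CFU/ml. […] MFC is the lowest concentration giving 99% killing.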

[5] = test system: Clavispora lusitaniae; assay: Antifungal activity against Candida lusitaniae; type: functional; procedure, shortened: as §1
[6] = test system: Candida tropicalis; assay: Antifungal activity against Candida tropicalis; type: functional; procedure, shortened: as §1
[7] = test system: Meyerozyma guilliermondii; assay: Antifungal activity against Candida guilliermondii; type: functional; procedure, shortened: as §1
[8] = test system: Saccharomyces cerevisiae; assay: Antifungal activity against Saccharomyces cerevisiae; type: functional
Procedure, shortened: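 Broth microdilution following EUCAST for fermentative yeasts, in flat-bottom plates with RPMI 1640 plus 2% glucose. Inoculum was 0.5 × 10^5 to 2.5 × 10^5 CFU/ml. End points were read spectrophotometrically at 24 h: ≥90% growth reduction versus a drug-free control for amphotericin B, and 50% OD reduction for azoles and caspofungin. MFC was the lowest concentration giving 99% killing.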

[9] = Antifungal activity against Cryptococcus neoformans var. neoformans; type: functional; conditions: Cryptococcus deneoformans
Procedure, shortened: (§2)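 EUCAST yeast microdilution, modified for nonfermentative yeasts: plates were sealed and agitated at 350 rpm and 30°C for 48 h.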

[10] = test system: Cryptococcus gattii; assay: Antifungal activity against Cryptococcus neoformans var. gattii; type: functional, Cryptococcus bacillisporus; procedure, shortened: as §2
[11] = test system: Trichosporon inkin; assay: Antifungal activity against Trichosporon inkin; type: functional
Procedure, shortened: (§3)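 Nonfermentative yeasts were tested by the EUCAST microdilution recommendations with one change: plates were sealed and agitated at 350 rpm and 30°C for 48 h.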

[12] = test system: Trichosporon asahii; assay: Antifungal activity against Trichosporon asahii; type: functional; procedure, shortened: as §3
[13] = test system: Geotrichum candidum; assay: Antifungal activity against Geotrichum candidum; type: functional
[14] = test system: Aspergillus fumigatus; assay: Antifungal activity against Aspergillus fumigatus; type: functional
[15] = test system: Aspergillus terreus; assay: Antifungal activity against Aspergillus terreus; type: functional
[16] = test system: Aspergillus flavus; assay: Antifungal activity against Aspergillus flavus; type: functional
[17] = test system: Aspergillus niger; assay: Antifungal activity against Aspergillus niger; type: functional
[18] = test system: Rhizomucor; assay: Antifungal activity against Rhizomucor species; type: functional
[19] = test system: Lichtheimia corymbifera; assay: Antifungal activity against Absidia corymbifera; type: functional
[20] = test system: Absidia; assay: Antifungal activity against Absidia species; type: functional
[21] = Antifungal activity against Rhizopus microsporus var. oligosporus; type: functional
Procedure, shortened: (§4)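 Broth microdilution following the EUCAST reference procedure for spore-forming moulds, in flat-bottom plates with RPMI 1640 plus 2% glucose. Inoculum was 2 × 10^5 to 5 × 10^5 CFU/ml. MICs were read visually at 24 and 48 h as 100% growth reduction versus a drug-free control for polyenes and azoles. MEC was used for caspofungin. Tests were run in duplicate and repeated twice.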

[22] = test system: Rhizopus arrhizus; assay: Antifungal activity against Rhizopus oryzae; type: functional; procedure, shortened: as §4
[23] = test system: Rhizopus; assay: Antifungal activity against Rhizopus species; type: functional; procedure, shortened: as §4
[24] = test system: Mucor hiemalis; assay: Antifungal activity against Mucor hiemalis; type: functional
[25] = test system: Mucor; assay: Antifungal activity against Mucor species; type: functional
[26] = test system: Cunninghamella; assay: Antifungal activity against Cunninghamella species; type: functional
[27] = test system: Lomentospora prolificans; assay: Antifungal activity against Scedosporium prolificans; type: functional; procedure, shortened: as §4
[28] = test system: Scedosporium apiospermum; assay: Antifungal activity against Scedosporium apiospermum; type: functional; procedure, shortened: as §4
[29] = test system: Talaromyces marneffei; assay: Antifungal activity against Penicillium marneffei; type: functional
[30] = test system: Penicillium sp.; assay: Antifungal activity against Penicillium species; type: functional
[31] = test system: Fusarium solani; assay: Antifungal activity against Fusarium solani; type: functional
[32] = test system: Fusarium oxysporum; assay: Antifungal activity against Fusarium oxysporum; type: functional
[33] = test system: Sporothrix schenckii; assay: Antifungal activity against Sporothrix schenckii; type: functional; procedure, shortened: as §4
[34] = test system: Curvularia lunata; assay: Antifungal activity against Curvularia lunata; type: functional
[35] = test system: Curvularia australiensis; assay: Antifungal activity against Bipolaris australiensis; type: functional
Procedure, shortened: (§5)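 Dematiaceous fungi were tested by the EUCAST spore-forming mold reference procedure: flat-bottom microdilution plates, RPMI 1640 plus 2% glucose, inoculum 2 × 105 to 5 × 10^5 CFU/ml. Endpoints were read visually at 24 and 48 h. Polyenes and azoles: 100% growth reduction vs drug-free control. CPF: minimum effective concentration. Run in duplicate and repeated twice.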

[36] = Antifungal activity against Rhinocladiella aquaspersa; type: functional; procedure, shortened: as §5
[37] = test system: Candida albicans; assay: Antifungal activity against Candida albicans by EUCAST method; type: functional; procedure, shortened: as §1
[38] = test system: Nakaseomyces glabratus; assay: Antifungal activity against Candida glabrata by EUCAST method; type: functional; procedure, shortened: as §1

CC[C@H](C)C[C@H](C)CCCCCCCCC(=O)N[C@H]1C[C@@H](O)[C@@H](NCCN)NC(=O)[C@@H]2[C@@H](O)CCN2C(=O)[C@H]([C@H](O)CCN)NC(=O)[C@H]([C@H](O)[C@@H](O)c2ccc(O)cc2)NC(=O)[C@@H]2C[C@@H](O)CN2C(=O)[C@H]([C@@H](C)O)NC1=O [CASPOFUNGIN]
0.15 µg/mL: MFC [1] | MFC [2]
4 µg/mL: MFC [5] | MFC [8]
0.25 µg/mL: MFC [3]
> 8 µg/mL: MFC [9] | MFC [10] | MFC [11] | MFC [12] | MFC [13] | MFC [14] | MFC [15] | MFC [16] | MFC [17] | MFC [18] | MFC [19] | MFC [20] | MFC [21] | MFC [22] | MFC [23] | MFC [24] | MFC [25] | MFC [26] | MFC [27] | MFC [28] | MFC [29] | MFC [30] | MFC [31] | MFC [32] | MFC [33] | MFC [34] | MFC [35] | MFC [36]
0.14 µg/mL: MIC [37]
2 µg/mL: MFC [4]
0.32 µg/mL: MIC [38]
0.5 µg/mL: MFC [6]
> 2 µg/mL: MFC [7]

From ChEMBL document CHEMBL1275524, “Activities of antifungal agents against yeasts and filamentous fungi: assessment according to the methodology of the European Committee on Antimicrobial Susceptibility Testing” (2008)
